Activity calls are given as the source filed them. The calls are words filed in the database; no cut-off is given here. Positions of bridges follow the written chain, without caps; N, C: chain ends. Non-standard residues stand in square brackets, D forms with d. Residues, ends and D or L forms follow the SMILES beside them. NMeW = CN[C@@H](Cc1c[nH]c2ccccc12)C(=O)O; 2Abz = Nc1ccccc1C(=O)O
What was measured:
Assay type in all cases: functional, cell-based
HeLa = assay: Cytotoxicity against human HeLa cells by SRB assay
SMMC-7721 = assay: Cytotoxicity against human SMMC7721 cells by SRB assay
A549 = assay: Cytotoxicity against human A549 cells by SRB assay
HepG2 = assay: Lipid-lowering activity in human HepG2 cells assessed as reduction in oleic acid-elicited intracellular lipid accumulation at 10 uM after 6 hrs by Oil Red O staining method
Procedure, shortened: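 HepG2 cells were kept in DMEM with 10% FBS and penicillin/streptomycin (100 μg/mL). At 70−80% confluence, cells were loaded with oleic acid (100 μM in DMEM) for 12 h. They were then exposed to test agent (10 μM) in DMEM/100 μM oleic acid for a further 6 h. Simvastatin served as positive control and DMEM/oleic acid as blank. Lipid was read by Oil Red O staining.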

Structure (SMILES) | IC50 (HeLa) | IC50 (SMMC-7721) | IC50 (A549) | Activity (HepG2)
CC(=O)N[C@H]1Cc2cn(c3ccccc23)C(=O)c2ccccc2NC(=O)[C@@H]2CCCN2C1=O (Ac-Trp-Pro-[2Abz]; lactam 1-C) | > 100 µM | > 100 µM | > 100 µM | –
CC(=O)N(C)[C@@H]1C(=O)N2CCC[C@H]2C(=O)Nc2ccccc2C(=O)n2cc(c3c(O)cccc32)[C@H]1O | > 100 µM | > 100 µM | > 100 µM | –
CC(=O)N(C)[C@H]1Cc2cn(c3ccccc23)C(=O)c2ccccc2NC(=O)[C@@H]2CCCN2C1=O (Ac-[NMeW]-Pro-[2Abz]; lactam 1-C) | > 100 µM | > 100 µM | > 100 µM | –
CC(=O)N(C)[C@@H]1C(=O)N2CCC[C@H]2C(=O)Nc2ccccc2C(=O)n2cc(c3ccccc32)[C@H]1O | > 100 µM | > 100 µM | > 100 µM | Active
